# Test results: PubChem BioAssay AID493091 (Sanford-Burnham Center for Chemical Genomics, 2011)
# Out of some 340,000 compounds screened, about 3,000 (0.88%) were called active.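 The calls were made as follows: active = inhibition above about 50% at 20 µM (limit read from the data); inactive = the rest.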 What follows is part of a selection rich in actives, with near analogues and random picks from the rest.
# Target: Carboxy-terminal domain RNA polymerase II polypeptide A small phosphatase 1 (Homo sapiens) (UniProt Q9GZU7)
# Sequence (Q9GZU7 76-261 limits assumed): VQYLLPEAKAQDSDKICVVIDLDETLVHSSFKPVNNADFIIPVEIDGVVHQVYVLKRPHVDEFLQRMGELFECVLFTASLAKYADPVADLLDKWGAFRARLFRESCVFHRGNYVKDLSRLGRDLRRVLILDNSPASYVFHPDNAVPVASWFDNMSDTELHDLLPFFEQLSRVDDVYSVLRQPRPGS
# Assay: Scp-1 phosphatase inhibitors, primary screen, biochemical, colorimetric, uHTS (AID 493091);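 also: plate controls were DMSO wells with enzyme for no effect and wells lacking enzyme for full effect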
# Conditions: Recombinant Scp1, phosphopeptide, malachite green phosphate absorbance; at 20 µM; active compounds read high
# Method in brief: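 Material: truncated SCP-1 phosphatase (76-261aa) / Buffer or medium: 50 mM Tris acetate pH 5.5, 0.005% Tween-20, 10 mM MgCl2 / Compound dosing: one concentration, 20 µM, with 1.0% DMSO / Incubation: 45 min room-temperature reaction, 5 min colour, 30 min stabiliser / Detection: colorimetric free-phosphate detection, absorbance 630 nm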
row,Structure (SMILES),inhibition
1,O=C(N/N=C/c1ccco1)c1csc2c1CCCC2,0.11% (inactive)
2,COc1cccc(CNC(=O)CN(C)S(=O)(=O)c2ccc3c(c2)c(=O)n(C)c(=O)n3C)c1,-11.9% (inactive)
3,O=C(CN1CCCCC1)NC(=O)Nc1ccccc1F,1.25% (inactive)
4,COc1ccc(S(=O)(=O)N2CCC(C(=O)N3CCCC3)CC2)cc1C,-3.35% (inactive)
5,O=C(O)c1ccccc1-c1ccccc1C(=O)NCc1cccnc1,-6.94% (inactive)
6,CC(=O)N1CCN(S(=O)(=O)c2cccc(C(=O)NC3CCC(C)CC3)c2)CC1 (centres undefined),5.39% (inactive)
7,C[C@@H]1CN([C@H](C)CO)C(=O)c2cc(NC(=O)NC3CCCCC3)ccc2O[C@H]1CN(C)S(C)(=O)=O,-8.19% (inactive)
8,Nc1ccc2c(c1)C(=Cc1cccnc1)c1ccccc1-2,-0.04% (inactive)
9,CC1CCN(C(=O)Cn2nnnc2CN2CCOCC2)CC1,-6.52% (inactive)
10,C#CCOCCOCCOCCNc1nc(N2CCN(C(=O)CCCCCCCCCCNC(=O)[C@H](CCCCN)n3cc(C)nn3)CC2)nc(N2CCN(C(=O)CCCCCCCCCCNC(=O)[C@H](CO)n3cc(CCCSC)nn3)CC2)n1,26.8% (inactive)
11,C/C(CC(=O)Nc1ccc(Cl)cc1)=N\NC(=O)C(=O)NCCO,-2.46% (inactive)
12,O=C(O)c1ccc(NS(=O)(=O)c2cccc3nsnc23)cc1,-2.95% (inactive)
13,N#CCc1c(C#N)c(N)nc(N2CCCC2)c1C#N,-4.92% (inactive)
14,Cc1ccc(OC(=O)c2ccccc2C(=O)OCC(F)(F)C(F)F)cc1,-9.39% (inactive)
15,O=C(O)c1ccc(N/N=C/c2ccc3ncccc3c2)cc1,50.4% (active)
16,CN(Cc1ccccc1)C(=O)c1ccc(NC2=NC3CS(=O)(=O)CC3S2)cc1 (centres undefined),-3.86% (inactive)
17,CSCCC(NC(=O)c1ccco1)C(=O)OCC(=O)Nc1ncc(Cl)c(C)c1Cl (centres undefined),2.12% (inactive)
18,CC(=O)c1ccc(NC(=O)C(C)N(C)CC(=O)Nc2ccccc2Cl)cc1 (centres undefined),9.97% (inactive)
19,Cc1ccc2nc3c(cc(C(=O)NCCc4ccccc4)c(=N)n3CC3CCCO3)c(=O)n2c1 (centres undefined),1.78% (inactive)
20,CC[n+]1c(C)n(-c2ccccc2)c2ccc(NC(C)=O)cc21,59.6% (active)
21,O=C(CNC(=O)C12CC3CC(CC(C3)C1)C2)OCC(=O)N1CCCCC1,-0.76% (inactive)
22,Cc1ccc(Cc2nnc(SCC(=O)Nc3ccccc3C)[nH]c2=O)cc1,16.3% (inactive)
23,c1ccc(C(c2ccccc2)N2CCN(Cc3nnnn3C3CCCCC3)CC2)cc1,5.01% (inactive)
24,N/C(=N\OC(=O)Cc1ccccc1[N+](=O)[O-])c1ccc(Br)cc1,-4.88% (inactive)

row,Structure (SMILES),inhibition
1,CCOc1cc(C(=O)O)ccc1OCCOc1ccccc1,6.63% (inactive)
2,C[C@H](CO)N1C[C@H](C)[C@@H](CN(C)C(=O)Nc2ccc3c(c2)OCO3)Oc2c(cccc2N(C)C)C1=O,38.7% (inactive)
3,CCOc1ccc(N(CC(=O)OC)S(=O)(=O)c2c(C)noc2C)cc1,-4.21% (inactive)
4,CCn1ncc(C2=NOC(C(=O)Nc3ccccc3C(=O)OC)C2)c1C (centres undefined),-6.5% (inactive)
5,COC(=O)c1ccc(-c2c(-c3ccccc3)ncc3cc(OC)c(OC)cc23)cc1,66.9% (active)
6,CC(C)NC(=O)NC(=O)COC(=O)c1ccc(NC(=O)CC#N)cc1,-2.24% (inactive)
7,COc1ccccc1NC(=O)CCC(=O)OC(C)C(=O)c1ccccc1 (centres undefined),-10.3% (inactive)
8,Cc1cc(S(=O)(=O)N2CCOCC2)ccc1OCC(=O)N1CCOCC1,2.62% (inactive)
9,CC1CC(C)CN(S(=O)(=O)c2cccc3nonc23)C1 (centres undefined),-1.81% (inactive)
10,Cc1nnc(SCC(=O)Nn2cnnc2)s1,-3.13% (inactive)
11,COc1ccc(S(=O)(=O)N(C)CC(=O)N2CCCC2)cc1Cl,-2.74% (inactive)
12,Cn1c2c(c(=O)n(C)c1=O)C(c1cccc(F)c1)C(C#N)=C(N)O2 (centres undefined),-7.3% (inactive)
13,Cc1c(NC(=O)C(C)OC(=O)c2c3c(nc4ccccc24)CCC(C)C3)c(=O)n(-c2ccccc2)n1C (centres undefined),-2.49% (inactive)
14,O=C(COC(=O)C12CC3CC(CC(C3)C1)C2)NCc1ccco1,11.5% (inactive)
15,CC(=O)Nc1ccc(OCC(O)CN2CCN(c3ccccc3Cl)CC2)cc1 (centres undefined),0.19% (inactive)
16,Cc1ccc(S(=O)(=O)Nc2ccc3c(c2)C(=O)N([C@H](C)CO)C[C@@H](C)[C@@H](CN(C)C(=O)Nc2cccc4ccccc24)O3)cc1,59.1% (active)
17,N#Cc1ccc(C(=O)Nc2cccc3cccnc23)c(F)c1,100% (active)
18,Cc1ccc(N=Cc2c(O)cc(C)oc2=O)c(C)c1,-1.31% (inactive)
19,CN(C)C(CNC(=O)c1ccc(S(=O)(=O)NCc2ccco2)cc1)c1ccccc1 (centres undefined),-0.87% (inactive)
20,O=C(Nc1cccc(F)c1)NC1CCCCCCC1,-10.5% (inactive)
21,COc1cc(/C=C/c2ccc(/C=C/c3cc(OC)c(OC)c(OC)c3)cc2)cc(OC)c1OC,4.65% (inactive)
22,COc1ccccc1N1CCN(CC(=O)NC(=O)NCc2ccco2)CC1,-8.28% (inactive)
23,CC(C)CCN1CCC(C)(NC(=O)c2ccccc2)C1=O (centres undefined),5.05% (inactive)
24,O=C(NCCCNCc1ccccc1)c1ccc(/C=N/O)nc1,-4.62% (inactive)

row,Structure (SMILES),inhibition
1,CCOC(=O)N1CCN(C(=O)C2CC(c3ccc(F)cc3)=NO2)CC1 (centres undefined),-0.41% (inactive)
2,Cc1ccc(-c2nc(CS(=O)CC(=O)N3CCN(c4ncccn4)CC3)c(C)o2)cc1 (centres undefined),13.2% (inactive)
3,Cc1nn(-c2cc(Cl)ccc2N)c(=O)c2ccccc12,60.1% (active)
4,CCn1c(=S)sc2c(=O)n(CC(=O)Nc3cccc(Br)c3)c(C)nc21,-11% (inactive)
5,Cc1cc(C)cc(N(CC(=O)NCC2CCCO2)S(=O)(=O)c2c(C)noc2C)c1 (centres undefined),-3.08% (inactive)
6,O=C(COC(=O)CCC(=O)c1cccs1)NCc1ccco1,96.1% (active)
7,COc1ccc(S(=O)(=O)NCCCCOc2ccc(Cl)cc2)cc1,-3.96% (inactive)
8,CC(C)CNC(=O)COC(=O)/C=C/c1ccco1,22.6% (inactive)
9,Cc1sc2nc(CSCC(=O)NC3CCCCC3)[nH]c(=O)c2c1C,1.62% (inactive)
10,Cc1cccc(Cn2cnc3c(N)c(C)c(C)cc32)c1,-2.5% (inactive)
11,Cc1c(CCC(=O)O)c(=O)oc2cc(OCc3ccc(Br)cc3)ccc12,53.3% (active)
12,COC(=O)c1ccc(S(=O)(=O)c2ccc(C(=O)OC)s2)s1,-2.05% (inactive)
13,O=C(N/N=C/c1ccco1)c1ccc(C(=O)N/N=C/c2ccco2)o1,83.9% (active)
14,Cc1ccc(C)c(-c2nnc(NC(=O)CS(=O)(=O)c3ccccc3)o2)c1,-3.82% (inactive)
15,O=S(=O)(Nc1ccccc1Cl)c1cccc2nsnc12,67% (active)
16,CCCc1nc2c(c(=O)c3ccccc3n2C)c(=O)n1C1CCCCCC1,2.39% (inactive)
17,COCCCNc1nc2ccccc2nc1NS(=O)(=O)c1ccc(F)cc1,54.7% (active)
18,O=C(COC(=O)c1ccccc1)Nc1cccc(S(=O)(=O)N2CCOCC2)c1,-6.52% (inactive)
19,CCCn1nc(NS(=O)(=O)c2ccc(F)cc2)c2cc3ccccc3nc21,3.78% (inactive)
20,Cc1noc(C)c1S(=O)(=O)N(C)C[C@H]1Oc2ccc(NC(=O)C3CCCCC3)cc2C(=O)N([C@H](C)CO)C[C@@H]1C,-2.33% (inactive)
21,O=C(C1CCCO1)N1CCN(S(=O)(=O)c2ccc(Br)cc2)CC1 (centres undefined),-5.02% (inactive)
22,COc1ccc(NC(=O)c2ccco2)cc1NC(=O)c1ccc(C#N)cc1F,6.99% (inactive)
23,C#CCOCCOCCOCCNc1nc(N2CCN(C(=O)CCCCCCCCCCNC(=O)[C@H]([C@@H](C)CC)n3cc(CCCCN=C(N)N)nn3)CC2)nc(N2CCN(C(=O)CCCCCCCCCCNC(=O)[C@H](CO)n3cc(CCCSC)nn3)CC2)n1,53% (active)
24,CCN(CC)C(=O)CS(=O)CC(=O)Nc1cc(OCCOC)c(Cl)cc1Cl (centres undefined),1.24% (inactive)

row,Structure (SMILES),inhibition
1,CCN(Cc1cc2cc(C)ccc2[nH]c1=O)S(=O)(=O)c1ccccc1,-4.68% (inactive)
2,Cc1ccc2cc(/C=N/Nc3ccc(C(=O)O)cc3)c(Cl)nc2c1,0.89% (inactive)
3,O=C(Cc1ccc(Br)cc1)NCCc1ccccc1,-9.76% (inactive)
4,CC(C)=CCN1CCN(Cc2cc3ccccc3[nH]2)CC1CCO (centres undefined),-3.55% (inactive)
5,COc1ccccc1C(=O)NN1C(=O)C2C3C=CC(O3)C2C1=O (centres undefined),-11.3% (inactive)
6,COc1cccc2cc(-c3cc(=O)oc4cc(C)c(O)cc34)oc12,58.8% (active)
7,O=C(CCNC(=O)c1ccccc1Cl)NCc1ccco1,18.8% (inactive)
8,CC/C(=C(/c1ccccc1)c1ccc(OCC[N+](C)(C)C)cc1)c1ccccc1,67.4% (active)
9,Cc1cc(C)n(CCNCc2c(C(=O)N3C[C@@H](C)O[C@@H](C)C3)nc3ccc(Cl)cn23)n1,-3.38% (inactive)
10,CNS(=O)(=O)c1cccc(C(=O)OCC(=O)N2c3ccccc3NC(=O)C2(C)C)c1,51% (active)
11,COC(=O)c1cc(S(=O)(=O)Nc2ccc(C)c(F)c2)c[nH]1,-3.42% (inactive)
12,Cc1ccc(NC(=O)CN(C)C(=O)c2ccc(Br)o2)cc1,1.38% (inactive)
13,CC1C(=O)C(C)C(c2ccc(O)cc2)NC1c1ccc(O)cc1 (centres undefined),-7.74% (inactive)
14,CC(C)(C)c1cc2cccnc2n1Cc1cccc(F)c1,-1.78% (inactive)
15,CSc1ccccc1NC(=O)C(C)N1C(=O)c2ccccc2S1(=O)=O (centres undefined),39.4% (inactive)
16,Cc1ccc(S(=O)(=O)NCC(=O)N2CCOCCOCCOCCOCC2)cc1,-7.08% (inactive)
17,CC(=O)Nc1ccccc1Sc1ccc2c3c(cccc13)C(=O)N(c1ccc(C)cc1)C2=O,53.1% (active)
18,COC(=O)c1ccc(OC(=O)c2nn(C)cc2Cl)c(OC)c1,1.35% (inactive)
19,O=C(c1cc2c(s1)CCC2)N1CCN(c2ccccc2)CC1,51.2% (active)
20,CCOc1ccccc1Nc1nnc(SCC(=O)NCC2CCCO2)s1 (centres undefined),-9.59% (inactive)
21,CCN(CC)C(=O)Oc1ccc(OC(=O)N(CC)CC)cc1,7.37% (inactive)
22,CCOc1ccc(NC(=O)c2ccc(NC(=O)COC(=O)c3ccc(NC(=O)CC#N)cc3)cc2)cc1,85.9% (active)
